Results reported in publication PMC5305809 (ACS chemical biology, 2016).

Columns and labels:
[1] = test system: Jurkat cells; assay: Global fatty acylation by metabolic labeling; format: cell-based; conditions: 25 μM inhibitor, 15 hrs
[2] = test system: Jurkat cells; assay: Western blot for global protein lysine acetylation; format: cell-based; conditions: Jurkat cells treated with 25 μM HDAC inhibitor
How it was run: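 Jurkat cells in RPMI 1640 with 10% FBS, exposed to test compound (25 μM) for 15 hrs. Cells lysed in 4% SDS buffer with protease inhibitor cocktail and nuclease, protein quantified by BCA.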

[3] = biological target: T1, HDAC8 (Homo sapiens, UniProt Q9BY41); assay: HDAC8 kinetics assay on H3K9 acyl peptides; format: biochemical; conditions: for kcat/Km: from slope of linear plot where kcat ND
T1 sequence (Q9BY41 1-377): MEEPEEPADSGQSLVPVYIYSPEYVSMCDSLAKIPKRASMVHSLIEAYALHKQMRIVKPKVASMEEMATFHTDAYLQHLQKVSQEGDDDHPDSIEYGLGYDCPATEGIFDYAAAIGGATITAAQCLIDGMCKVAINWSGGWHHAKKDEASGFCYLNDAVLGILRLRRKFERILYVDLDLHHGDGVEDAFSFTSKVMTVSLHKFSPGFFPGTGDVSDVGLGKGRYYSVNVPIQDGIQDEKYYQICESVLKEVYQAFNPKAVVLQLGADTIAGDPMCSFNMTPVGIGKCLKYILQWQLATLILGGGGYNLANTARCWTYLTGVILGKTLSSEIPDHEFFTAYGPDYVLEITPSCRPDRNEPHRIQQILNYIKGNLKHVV

[4] = test system: HeLa cells; assay: Global fatty acylation by metabolic labeling; format: cell-based
How it was run: (§1)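 Cells grown in DMEM with 10% FBS at 37 °C, 5% CO2. They were pretreated with test compound or DMSO, then cultured with Alk12, an alkyne myristic acid analogue, for metabolic labeling. Labeled proteins were clicked to BODIPY-azide and precipitated. Cysteine acylation was removed with 0.5 M hydroxylamine pH 8.0 at 95 °C for 7 min. Read-out was in-gel fluorescence after SDS-PAGE.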

[5] = test system: HEK-293T cells; assay: Global fatty acylation by metabolic labeling; format: cell-based, human
How it was run: as §1

[6] = test system: MDA-MB 231 cells; assay: Global fatty acylation by metabolic labeling; format: cell-based
How it was run: as §1

[7] = recombinant HDAC8 from E. coli, 1 μM, 37 °C, 1 hr, pH 8, duplicate, ± S.D., SD
[8] = recombinant HDAC8 from E. coli, 1 μM, 37 °C, 1 hr, pH 8, duplicate, ± S.D.
[9] = recombinant HDAC8 from Sf9 insect cells

Molecule	global protein lysine fatty acylation vs control (Alk12 labeling) [1]	global lysine acetylation level (Western blot) [2]	Km [3, 7]	kcat [3, 7]	Km [3, 8]	also measured
O=C(CCCCCCC(=O)Nc1ccccc1)NO [SAHA]	much lower than the control	predominantly increased the acetylation of protein bands around 55 kDa	–	–	–	–
KQTARKSTGGWW [Palmitoyl H3K9]	–	–	18.3 ± 7.4 µM	0.0005 ± 0.00007 S^−1	–	–
KQTARKSTGGWW [Butyryl H3K9]	–	–	–	–	> 200 µM	–
COc1ccc(Cn2ccc3ccc(C(=O)NO)cc32)cc1 [PCI-34051]	exhibited enhanced global protein lysine fatty acylation	did not noticeably increase protein lysine acetylation	–	–	–	fatty acylation vs DMSO control (Alk12 labeling) [4]: slightly increased fatty acylation; fatty acylation vs DMSO control (Alk12 labeling) [5]: slightly increased fatty acylation; fatty acylation vs DMSO control (Alk12 labeling) [6]: slightly increased fatty acylation
Cc1[nH]c2ccccc2c1CCNCc1ccc(/C=C/C(=O)NO)cc1 [Panobinostat]	much lower than the control	predominantly increased the acetylation of protein bands around 55 kDa	–	–	–	–
KQTARKSTGGWW [Octanoyl H3K9]	–	–	146 ± 10.3 µM	0.0202 ± 0.0005 S^−1	–	–
KQTARKSTGGWW [Myristoyl H3K9]	–	–	15.8 ± 5.1 µM	0.0019 ± 0.0003 S^−1	~16 µM	demyristoylation catalytic efficiency relative to deacetylation ([3]; HDAC8 purified from Sf9 insect cells, myristoyl- vs acetyl-H3K9): > 2 times; Km [3, 9]: 60.5 µM; kcat [3, 9]: 0.0755 ^b S^−1; kcat/Km [3, 9]: 1,246 ^b S^−1.M^−1
Nc1ccccc1NC(=O)c1ccc(CNc2nccc(-c3cccnc3)n2)cc1 [Mocetinostat]	only PCI-34051-treated Jurkat cells exhibited enhanced global protein lysine fatty acylation	did not noticeably increase protein lysine acetylation	–	–	–	–
KQTARKSTGGWW [Acetyl H3K9]	–	–	–	–	> 600 µM	Km [3, 9]: > 300 µM; kcat/Km [3, 9]: 480.8 ^b S^−1.M^−1
KQTARKSTGGWW [Dodecanoyl H3K9]	–	–	69.5 ± 10.1 µM	0.0123 ± 0.0013 S^−1	–	–
